Laboratory results published in ChEMBL document CHEMBL3526048, “In vitro metabolism of rivoglitazone, a novel peroxisome proliferator-activated receptor γ agonist, in rat, monkey, and human liver microsomes and freshly isolated hepatocytes” (Drug Metab Dispos, 2011).

Experiments:
Cytochrome P450 2C9 = Cytochrome P450 2C9 (Homo sapiens, UniProt P11712); assay: Activity of human CYP2C9 expressed in microsomes isolated from baculovirus infected insect cell assessed as enzyme-mediated compound formation treated with [14C]-rivoglitazone at 20 uM after 2 hrs by radio-HPLC/LC-MS/MS analysis in presence of NADPH-generating system; assay type: ADME
Sequence of Cytochrome P450 2C9 (P11712 whole entry): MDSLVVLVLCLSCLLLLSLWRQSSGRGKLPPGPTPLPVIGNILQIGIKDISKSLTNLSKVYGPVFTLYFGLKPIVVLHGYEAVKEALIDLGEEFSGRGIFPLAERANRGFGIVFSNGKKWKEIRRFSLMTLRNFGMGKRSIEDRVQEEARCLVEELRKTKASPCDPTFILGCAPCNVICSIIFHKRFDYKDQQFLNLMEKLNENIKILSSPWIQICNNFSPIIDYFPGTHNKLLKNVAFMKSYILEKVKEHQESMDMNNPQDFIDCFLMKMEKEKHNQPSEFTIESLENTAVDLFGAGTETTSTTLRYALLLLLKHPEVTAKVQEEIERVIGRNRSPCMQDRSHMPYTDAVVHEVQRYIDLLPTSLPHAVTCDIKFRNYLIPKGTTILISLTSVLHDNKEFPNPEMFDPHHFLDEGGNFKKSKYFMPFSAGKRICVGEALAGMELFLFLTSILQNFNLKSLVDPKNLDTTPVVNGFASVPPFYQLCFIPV
Summary of the method: (§1)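 Baculovirus-insect-cell microsomes expressing the human CYP (1 mg/ml protein) were incubated with [14C]rivoglitazone (20 μM) in 50 mM potassium phosphate (pH 7.4) or 100 mM Tris-HCl (pH 7.5) with an NADPH-generating system (2 mM NADP+, 20 mM glucose 6-phosphate, 2 units/ml G6PDH, 10 mM MgCl2) for 2 h at 37°C. Insect-cell control supersomes served as the control. Reactions were stopped with acetonitrile, and the concentrated supernatants were analysed by radio-HPLC, LC-MS and LC-MS/MS.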

Cytochrome P450 3A5 [1] = target: T1, Cytochrome P450 3A5 (Homo sapiens, UniProt P20815); assay: Activity of human CYP3A5 expressed in microsomes isolated from baculovirus infected insect cell assessed as enzyme-mediated 2-((4-((2,4-dioxothiazolidin-5-yl)methyl)phenoxy)methyl)-1-methyl-1H-benzo[d]imidazol-6-yl hydrogen sulfate formation at 20 uM after 2 hrs by radio-HPLC/LC-MS/MS analysis; assay type: ADME; summary of the method: as §1
T1 sequence (P20815 whole entry): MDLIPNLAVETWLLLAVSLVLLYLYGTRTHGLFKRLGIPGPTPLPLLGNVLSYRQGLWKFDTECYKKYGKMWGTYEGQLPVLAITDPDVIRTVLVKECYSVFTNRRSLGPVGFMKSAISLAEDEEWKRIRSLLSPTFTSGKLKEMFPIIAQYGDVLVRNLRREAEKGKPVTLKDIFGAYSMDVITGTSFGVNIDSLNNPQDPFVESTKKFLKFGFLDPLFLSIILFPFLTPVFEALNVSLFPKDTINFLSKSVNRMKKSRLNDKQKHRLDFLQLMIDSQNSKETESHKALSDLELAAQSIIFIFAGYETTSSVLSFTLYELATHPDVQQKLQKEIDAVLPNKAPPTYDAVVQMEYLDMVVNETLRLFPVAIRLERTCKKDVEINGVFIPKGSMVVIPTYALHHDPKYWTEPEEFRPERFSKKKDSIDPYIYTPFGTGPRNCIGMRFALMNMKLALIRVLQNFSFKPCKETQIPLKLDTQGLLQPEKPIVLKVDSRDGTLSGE

[2] = target: T2, UDP-glucuronosyltransferase 1A3 (Homo sapiens, UniProt P35503); assay: Activity of human UGT1A3 expressed in microsomes isolated from baculovirus infected insect cell assessed as enzyme-mediated 3-(4-((6-methoxy-1-methyl-1H-benzo[d]imidazol-2-yl)methoxy)phenyl)-2-(methylsulfonyl)propanamide formation at 20 uM after 4 hrs by radio-HPLC/LC-MS/MS analysis in presence of NADPH-generating system/SAM; assay type: ADME
T2 sequence (P35503 whole entry): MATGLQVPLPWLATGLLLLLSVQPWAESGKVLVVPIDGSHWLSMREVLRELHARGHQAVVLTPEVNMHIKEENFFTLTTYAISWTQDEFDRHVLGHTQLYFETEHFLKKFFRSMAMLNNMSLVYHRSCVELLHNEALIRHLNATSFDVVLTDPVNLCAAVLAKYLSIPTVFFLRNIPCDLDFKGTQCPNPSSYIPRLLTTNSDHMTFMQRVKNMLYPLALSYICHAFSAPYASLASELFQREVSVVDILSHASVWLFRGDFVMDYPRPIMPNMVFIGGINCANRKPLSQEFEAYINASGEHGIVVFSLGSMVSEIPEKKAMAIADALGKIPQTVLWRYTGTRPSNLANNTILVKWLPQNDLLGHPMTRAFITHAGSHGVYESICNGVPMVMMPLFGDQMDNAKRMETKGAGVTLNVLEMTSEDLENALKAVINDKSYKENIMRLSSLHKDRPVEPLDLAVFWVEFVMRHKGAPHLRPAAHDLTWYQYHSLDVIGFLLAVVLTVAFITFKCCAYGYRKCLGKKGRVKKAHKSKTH

[3] = target: T3, UDP-glucuronosyltransferase 1A6 (Homo sapiens, UniProt P19224); assay: Activity of human UGT1A6 expressed in microsomes isolated from baculovirus infected insect cell assessed as enzyme-mediated (2S,3S,4S,5R,6R)-6-((1-carboxy-2-(4-((6-methoxy-1-methyl-1H-benzo[d]imidazol-2-yl)methoxy)phenyl)ethylthio)carbonylamino)-3,4,5-trihydroxytetrahydro-2H-pyran-2-carboxylic acid formation at 20 uM after 4 hrs by radio-HPLC/LC-MS/MS analysis in presence of UDPGA; assay type: ADME
T3 sequence (P19224 whole entry): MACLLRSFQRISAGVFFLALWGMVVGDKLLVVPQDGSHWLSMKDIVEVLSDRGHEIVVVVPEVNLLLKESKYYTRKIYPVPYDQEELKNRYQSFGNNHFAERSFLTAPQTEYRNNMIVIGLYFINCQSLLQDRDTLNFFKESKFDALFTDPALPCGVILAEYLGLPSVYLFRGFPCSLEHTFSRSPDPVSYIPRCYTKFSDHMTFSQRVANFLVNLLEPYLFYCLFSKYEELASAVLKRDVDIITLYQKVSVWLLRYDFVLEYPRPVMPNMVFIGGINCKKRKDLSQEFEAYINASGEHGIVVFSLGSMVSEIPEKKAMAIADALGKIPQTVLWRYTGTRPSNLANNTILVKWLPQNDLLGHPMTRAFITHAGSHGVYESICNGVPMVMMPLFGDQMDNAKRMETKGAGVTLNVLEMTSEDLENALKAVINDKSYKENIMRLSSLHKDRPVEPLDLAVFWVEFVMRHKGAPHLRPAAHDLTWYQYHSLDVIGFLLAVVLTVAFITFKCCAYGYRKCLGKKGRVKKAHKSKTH

Cytochrome P450 3A4 [4] = target: T4, Cytochrome P450 3A4 (Homo sapiens, UniProt P08684); assay: (§2) Activity of human CYP3A4 expressed in microsomes isolated from baculovirus infected insect cell assessed as enzyme-mediated 5-(4-((6-hydroxy-1-methyl-1H-benzo[d]imidazol-2-yl)methoxy)benzyl)thiazolidine-2,4-dione formation at 20 uM after 2 hrs by radio-HPLC/LC-MS/MS analysis in presence of NADPH-generating system and NADPH-generating system/SAM; assay type: ADME
T4 sequence (P08684 whole entry): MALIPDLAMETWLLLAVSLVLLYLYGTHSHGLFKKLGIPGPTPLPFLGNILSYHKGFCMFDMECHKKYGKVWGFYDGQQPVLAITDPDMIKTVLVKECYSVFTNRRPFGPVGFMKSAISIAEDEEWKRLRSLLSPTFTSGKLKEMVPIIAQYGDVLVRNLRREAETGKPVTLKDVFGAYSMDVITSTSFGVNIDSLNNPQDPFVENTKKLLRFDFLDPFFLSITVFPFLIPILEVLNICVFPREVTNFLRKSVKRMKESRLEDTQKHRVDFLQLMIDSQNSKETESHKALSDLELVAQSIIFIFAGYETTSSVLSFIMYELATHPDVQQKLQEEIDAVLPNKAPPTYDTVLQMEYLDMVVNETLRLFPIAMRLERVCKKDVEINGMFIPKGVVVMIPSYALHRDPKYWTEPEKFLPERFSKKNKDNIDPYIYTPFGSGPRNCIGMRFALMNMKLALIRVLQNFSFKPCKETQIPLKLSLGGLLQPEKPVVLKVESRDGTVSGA

Cytochrome P450 3A4 [5] = target: T4, Cytochrome P450 3A4; assay: Activity of human CYP3A4 expressed in microsomes isolated from baculovirus infected insect cell assessed as enzyme-mediated 2-amino-3-((1-carboxy-2-(4-((6-methoxy-1-methyl-1H-benzo[d]imidazol-2-yl)methoxy)phenyl)ethyl)disulfanyl)propanoic acid formation at 20 uM after 2 hrs by radio-HPLC/LC-MS/MS analysis; assay type: ADME; summary of the method: as §1
Cytochrome P450 3A5 [6] = target: T1, Cytochrome P450 3A5; assay: as §2, with “CYP3A5” for “CYP3A4”; assay type: ADME
Summary of the method: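 cDNA-expressed human CYP3A5 in baculovirus-insect-cell microsomes (1 mg/ml protein) was incubated with [¹⁴C]rivoglitazone (20 μM) in 50 mM potassium phosphate (pH 7.4) or 100 mM Tris-HCl (pH 7.5). NADPH-generating system: 2 mM NADP⁺, 20 mM glucose 6-phosphate, 2 units/ml G6PDH, 10 mM MgCl₂. Incubation ran 2 h at 37°C with shaking; insect-cell control supersomes served as control. Acetonitrile stop, supernatant concentrated, then radio-HPLC, LC-MS and LC-MS/MS.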

[7] = Drug metabolism in monkey hepatocytes assessed as formation of 2-hydroxy-3-(4-((6-methoxy-1-methyl-1H-benzo[d]imidazol-2-yl)methoxy)phenyl)propanamide at 30 uM after 3 hrs by radio-HPLC/LC-MS/MS analysis in presence of NADPH-generating system and NADPH-generating system/SAM; settings: cynomolgus monkey
[8] = target: T3, UDP-glucuronosyltransferase 1A6; assay: Activity of human UGT1A6 expressed in microsomes isolated from baculovirus infected insect cell assessed as enzyme-mediated 2-mercapto-3-(4-((6-methoxy-1-methyl-1H-benzo[d]imidazol-2-yl)methoxy)phenyl)propanoic acid formation at 20 uM after 4 hrs by radio-HPLC/LC-MS/MS analysis in presence of UDPGA; assay type: ADME
[9] = Drug metabolism in human hepatocytes assessed as formation of 2-hydroxy-3-(4-((6-methoxy-1-methyl-1H-benzo[d]imidazol-2-yl)methoxy)phenyl)propanamide at 30 uM after 3 hrs by radio-HPLC/LC-MS/MS analysis in presence of NADPH-generating system and NADPH-generating system/SAM; assay type: ADME, cell-based, Hepatocyte

Drug metabolism (Cytochrome P450 2C9)	Drug metabolism (Cytochrome P450 3A5 [1])	Drug metabolism [2]	Drug metabolism [3]	Drug metabolism (Cytochrome P450 3A4 [4])	Drug metabolism (Cytochrome P450 3A4 [5])	Drug metabolism (Cytochrome P450 3A5 [6])	Drug metabolism [7]	Drug metabolism [8]	Drug metabolism [9]	Compound
metabolite_detected	–	–	–	–	–	–	–	–	–	COc1ccc2nc(COc3ccc(CC(S)C(=O)O)cc3)n(C)c2c1 (stereo not given)
–	metabolite_not_detected	metabolite_not_detected	metabolite_not_detected	metabolite_detected	metabolite_not_detected	metabolite_detected	metabolite_not_detected	metabolite_not_detected	metabolite_not_detected	COc1ccc2nc(COc3ccc(C[14CH]4SC(=O)NC4=O)cc3)n(C)c2c1.Cl (racemic)
